Screens from PubChem.
CHRM4 PAM: potentiates acetylcholine response at human M4 receptor. P08173. CHO-K1 hM4/Gqi5, Fluo-8 calcium fluorescence, ACh EC20; 0% = ACh EC20, 100% = maximal ACh. activation, % at 3 µM. 0.4% of 360,000 active. AID 624126;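 active means activation above its plate's cutoff, the mean activation of sample wells plus 3 SD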
Target sequence (P08173 whole entry, looked up): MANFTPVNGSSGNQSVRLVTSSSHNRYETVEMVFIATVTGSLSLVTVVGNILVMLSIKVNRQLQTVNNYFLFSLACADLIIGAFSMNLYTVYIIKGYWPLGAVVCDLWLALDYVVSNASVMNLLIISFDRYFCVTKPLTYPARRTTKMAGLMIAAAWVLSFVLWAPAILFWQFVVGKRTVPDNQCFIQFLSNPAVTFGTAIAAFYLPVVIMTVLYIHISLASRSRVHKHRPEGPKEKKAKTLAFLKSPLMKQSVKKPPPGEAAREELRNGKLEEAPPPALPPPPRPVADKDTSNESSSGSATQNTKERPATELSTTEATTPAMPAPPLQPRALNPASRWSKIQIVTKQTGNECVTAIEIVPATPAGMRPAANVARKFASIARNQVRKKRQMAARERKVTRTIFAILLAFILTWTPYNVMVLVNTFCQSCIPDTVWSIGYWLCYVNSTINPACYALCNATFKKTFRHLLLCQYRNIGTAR
CHRM4 antagonist: CHRM4 antagonism in calcium assay | P08173 | CHO-hM4 cells, ACh EC80, Fluo-8 calcium fluorescence | inhibition, % at 3 µM | 0.73% of 360,000 active;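 active means inhibition above its plate's cutoff, the mean inhibition of sample wells plus 3 SD, cut at about 27% in these data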
CHRM5 agonist: CHRM5 agonism in calcium assay | P08912 | AID 624037 | activation, % at 3 µM | CHO-K1 hM5 cells, Fluo-8 calcium fluorescence; 0% DMSO wells, 100% maximal acetylcholine response | 0.19% of 360,000 active;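 active means activation above the run's mean over test compounds plus 3 SD, cut at about 23% in these data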;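 further: signal is peak over basal fluorescence ratio across the kinetic read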
CHRM4 agonist: CHRM4 agonism in calcium assay; CHO-K1 hM4/Gqi5, Fluo-8 calcium fluorescence; vehicle 0%, full acetylcholine response 100%; activation, % at 3 µM; 0.14% of 360,000 active;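 active means activation above the run mean over all test wells plus 3 SD, cut at about 32% in these data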;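 further: peak over basal fluorescence ratio per well then scaled between controls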
CHRM5 PAM: CHRM5 positive allosteric modulation; 0.3% of 360,000 active; activation, % at 3 µM; P08912; CHO-K1 hM5, Fluo-8 calcium, ACh EC20 PAM; 0% = ACh EC20, 100% = ACh EC100;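 active means activation above the run cutoff, the mean activation of all test compounds plus 3 SD, cut at about 18% in these data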
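System – CHO-K1 hM5 cells · Compound – 3 µM, single dose · Incubation – compound preincubation 140 s before EC20 acetylcholine addition · Technique – Fluo-8 calcium fluorescence · Measure – Max/basal fluorescence ratio as % of EC20–EC100 ACh window · Benchmarks – low control EC20 acetylcholine (0%), high control EC100 acetylcholine (100%) · Replication – singlicate, one well per test compound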
M5 antag: blocks acetylcholine activation of human M5 receptor. CHO-hM5 cells, Fluo-8 calcium fluorescence, ACh EC80. 0.59% of 360,000 active. inhibition, % at 3 µM. AID 624040. P08912;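 active means inhibition above a per-plate cutoff, the mean of that plate's test compounds plus 3 SD, cut at about 27% in these data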
Numbers stand for hits; – = inactive; ! = not confirmed by another sample. A selection: hits, their analogues and other compounds. The true share with any hit is near 1.9%.

SMILES | CHRM4 PAM | CHRM4 antagonist | CHRM5 agonist | CHRM4 agonist | CHRM5 PAM | M5 antag
Cn1nc(Cc2cccc3ccccc23)c(C#N)c1N | – | – | – | – | – | –
C/C(=N\NC(=O)CNC(=O)c1cccc(F)c1)c1ccc2ccccc2c1 | – | 40 | – | – | – | –
O=C(CN1CCN(c2ccccc2)CC1)Nc1ccncc1 | – | – | – | – | – | –
CCN(CC)c1ccc(C=C2C(=O)OC(c3ccccc3)OC2=O)cc1 (stereo unspecified) | – | – | – | – | – | –
O=C(NC(c1ccc(-c2ccccc2)cc1)c1cnccn1)C1CCN(CCCOc2ccccc2)CC1 (stereo unspecified) | – | – | – | 36 | – | –
Cc1n[nH]c(=O)nc1NC(C)c1ccccc1 (stereo unspecified) | – | 28 | – | – | – | –
Cc1cc(N2CCCC2)ccc1/C=C1\NC(=S)N(C)C1=O | – | – | 42 | – | – | –
O=C(CNc1cccc(S(=O)(=O)N2CCCC2)c1)Nc1ccc(F)c(F)c1 | 20.5 | – | – | – | – | –
CC(=O)/C(C[N+]1(C)CCCCC1)=N\O | – | 34 | – | – | – | 43
C=CCN(C)CC/C=C1\c2ccccc2CSc2ccccc21 | – | 52 | – | – | – | 62
O=C(CCNC(=O)N1CC(=O)Nc2ccccc21)NCCc1cccc(F)c1 | – | – | – | – | – | –
CN(C(=O)COC(=O)C1=COCCO1)C1(C#N)CCCCC1 | – | – | – | – | – | –
Cc1ccc(/C=N/NC(=O)c2nnn(-c3nonc3N)c2-c2cccs2)cc1 | – | – | 30 | – | – | –
CCCCn1c(N)c(N(CC(C)C)C(=O)CCNC(=O)c2ccc(Br)cc2)c(=O)[nH]c1=O | – | – | – | – | – | –
Cc1ccc(C)c(-n2c(=O)c(C#N)cc3c(=O)n4ccccc4nc32)c1 | – | – | – | – | 28 | –
CN(Cc1ccon1)C(=O)CC1C(=O)NCCN1CC1CCCCC1 (stereo unspecified) | – | – | – | – | – | –
CCCCN(C(=O)c1ccc(S(=O)(=O)N(CC)CC)cc1)c1c(N)n(CCC)c(=O)[nH]c1=O | – | – | – | – | – | –
N#CC(C#N)=C1CCCc2sccc21 | – | – | – | – | – | –
NC(=O)C(c1ccccc1)C1CCCCC1 (stereo unspecified) | – | – | – | – | – | –
Cn1nnnc1SCC(=O)Nc1ccccc1[N+](=O)[O-] | – | – | – | – | – | –
Cc1onc(-c2c(Cl)cccc2Cl)c1C(=O)N1CCc2ccccc21 | – | 37.9 | – | – | – | –
CCN(CC#CCC(O)(c1ccccc1)c1ccccc1)C(C)C | – | 31 | – | – | – | –
COc1ccc(OC)c(-c2cc(C(=O)N3CCN(c4ncccn4)CC3)c3ccccc3n2)c1 | – | – | – | – | – | 31.1
CCOC(=O)c1cc(C)sc1NC(=O)CSc1nccn1C | – | – | – | – | – | –
CN(C)CCOC1c2ccccc2CCc2ccc3ccccc3c21 (stereo unspecified) | – | – | – | – | – | 33
SMILES | CHRM4 PAM | CHRM4 antagonist | CHRM5 agonist | CHRM4 agonist | CHRM5 PAM | M5 antag
COc1ccc2nc3ccccc3nc2c1NC(=O)c1ccccc1Cl | – | – | – | – | – | 27.9
CCn1c(SCC(=O)N(Cc2ccccc2)C2CCS(=O)(=O)C2)nc2ccccc2c1=O (stereo unspecified) | 31 | – | – | – | – | –
O=C(NCC1CCCO1)c1cccc2c1C(=O)c1ccc(N3CCC(Cc4ccccc4)CC3)cc1S2(=O)=O (stereo unspecified) | – | 34.5 | 42.8 | 73.0 | – | 34.4
CN1CCN(C2=Cc3ccccc3Sc3cc(F)c(F)cc32)CC1 | – | – | – | – | – | –
COc1ccc(NC(=O)CSc2nnnn2C)c([N+](=O)[O-])c1 | – | – | – | – | – | 31.8
CCc1ccc(NC(=O)C(C)OC(=O)/C=C/c2ccc(O)c(OC)c2)cc1 (stereo unspecified) | – | – | 35 | – | – | –
O=C(Nc1ccccn1)c1ccc2ccccc2c1O | – | – | – | – | 19 | –
O=[N+]([O-])c1cc2oc3c(c2c(C=NCc2ccccc2)c1O)CCCC3 | – | 35.3 | – | – | – | –
COC(c1ccccc1)(c1ccccc1)C(Oc1nccc(C)n1)C(=O)O (stereo unspecified) | – | – | – | – | – | –
CC(C)Cc1ccc(-c2cc(=O)[nH][nH]2)cc1 | – | – | – | – | – | 28
COc1ccccc1N1CCN(C(=O)C2CCN(C(=O)c3ccccc3C)CC2)CC1 | – | – | – | – | – | –
Cc1ccccc1NS(=O)(=O)c1ccc(NC(=O)c2ccco2)cc1 | – | – | – | – | 28 | –
Cc1nnc(N2CCOCC2)c2ccccc12 | 25 | – | – | – | – | –
CCNC(=O)CN(C1CCCCC1)S(C)(=O)=O | 22 | – | – | – | – | –
Nc1cc(N)cc(-c2nc3ccccc3[nH]2)c1 | – | 26 | – | – | – | –
CC1(Oc2ccccc2-c2ccno2)CCN(Cc2csc3ccccc23)C1 (stereo unspecified) | – | 33 | – | – | – | –
CN(C)CCOC(=O)C1(c2ccccc2)CCOCC1 | – | – | – | – | – | –
Cc1ccc(C2(C)NC(=O)N(CC(=O)N3CCc4ccccc43)C2=O)cc1 (stereo unspecified) | – | – | – | – | – | –
CN1CCN(CCCN2c3ccccc3Sc3ccc(C(F)(F)F)cc32)CC1 | – | 85! | – | – | – | –
O=C1N=C(N2CCN(c3ccccc3)CC2)S/C1=C/c1cccs1 | – | – | – | – | – | 27
COc1cc2sc(-c3ccccc3OC)c(-c3ccc(OCCN4CCCCC4)cc3)c2cc1OC | – | – | – | – | – | –
CCOC(=O)c1ccc(N=c2scc(C)n2CC)cc1 | – | – | – | – | – | –
COc1ccccc1CCNC(=O)CCn1c(=O)c2cccn2c2ccc(F)cc21 | – | – | – | – | – | –
CCc1ccc(C2CC(c3ccccc3)Nc3nc(N)nn32)cc1 (stereo unspecified) | – | – | – | – | – | –
COc1ccc(OC)c(C2CC(=O)N3CN(c4ccccc4F)CSC3=C2C#N)c1 (stereo unspecified) | – | – | – | – | 22 | –
C[N+]1(CC(=O)OCCCc2ccccc2)CCCCC1 | – | – | – | – | – | –
CCC(C)NC(=O)C1CCCN(c2nc(C)cc(OC)n2)C1 (stereo unspecified) | 25 | – | – | – | 20 | –
CCO[C@@H]1OC(C(=O)NCc2ccccc2)=C[C@H](c2csc3ccccc23)[C@H]1CCCO | – | 27 | – | 42 | – | –
O=C(NC(=S)N1CCCCC1c1cccnc1)c1ccc(F)cc1 (stereo unspecified) | – | – | – | – | – | –
